Measured values as given in ChEMBL document CHEMBL6134766, “Design, synthesis, and evaluation of benzhydrylpiperazine-based novel dual COX-2/5-LOX inhibitors with anti-inflammatory and anti-cancer activity” (RSC Med Chem, 2025).
The source made the active and inactive calls. No cut-off for these calls is given here.

Legend:
[1] = Acute toxicity in female Wistar rat assessed as drug tolerance up to 500 mg/kg, po measured for 14 days; format: organism-based; details: in vivo, 336 h, time 14 day
How it was run: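 Followed OECD 423 guideline in healthy female Wistar rats weighing 200–250 g. Animals were housed at 25 ± 2 °C and 45–60% RH on a 12 h light/dark cycle, with free access to water and food.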

Rattus norvegicus [2] = experiment: Anti-inflammatory activity in carrageenan-induced paw edema Wistar rat model assessed as swelling thickness of paw at 5 mg/kg, po measured immediately by digital vernier caliper (reference value: 3.48 +/- 0.21 millimeter); format: functional
Rattus norvegicus [3] = experiment: Anti-inflammatory activity in carrageenan-induced paw edema Wistar rat model assessed as swelling thickness of paw at 10 mg/kg, po measured immediately by digital vernier caliper (reference value: 3.48 +/- 0.21 millimeter); format: functional
Rattus norvegicus [4] = experiment: Anti-inflammatory activity in carrageenan-induced paw edema Wistar rat model assessed as swelling thickness of paw at 20 mg/kg, po measured immediately by digital vernier caliper (reference value: 3.48 +/- 0.21 millimeter); format: functional
Rattus norvegicus [5] = experiment: Anti-inflammatory activity in carrageenan-induced paw edema Wistar rat model assessed as swelling thickness of paw at 5 mg/kg, po measured after 2 hrs by digital vernier caliper (reference value: 8.65 +/- 0.53 millimeter); format: functional
Rattus norvegicus [6] = experiment: Anti-inflammatory activity in carrageenan-induced paw edema Wistar rat model assessed as swelling thickness of paw at 5 mg/kg, po measured after 4 hrs by digital vernier caliper (reference value: 8.36 +/- 0.78 millimeter); format: functional
Rattus norvegicus [7] = experiment: Anti-inflammatory activity in carrageenan-induced paw edema Wistar rat model assessed as swelling thickness of paw at 10 mg/kg, po measured after 5 hrs by digital vernier caliper (reference value: 8.47 +/- 0.32 millimeter); format: functional
Rattus norvegicus [8] = experiment: Anti-inflammatory activity in carrageenan-induced paw edema Wistar rat model assessed as swelling thickness of paw at 5 mg/kg, po measured after 6 hrs by digital vernier caliper (reference value: 8.33 +/- 0.42 millimeter); format: functional
Rattus norvegicus [9] = experiment: Anti-inflammatory activity in carrageenan-induced paw edema Wistar rat model assessed as swelling thickness of paw at 10 mg/kg, po measured after 6 hrs by digital vernier caliper (reference value: 8.33 +/- 0.42 millimeter); format: functional
Rattus norvegicus [10] = experiment: Anti-inflammatory activity in carrageenan-induced paw edema Wistar rat model assessed as decrease in TNF-alpha level in paw tissue at 5 to 20 mg/kg, po measured for 6 hrs by ELISA; format: functional, organism-based; details: dose 5-20 mg/kg
How it was run: (§1)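 Paw tissue taken from carrageenan-edema rats dosed orally at 5, 10 or 20 mg kg−1. Tissue rinsed in PBS pH 7.4, minced, homogenized, filtered and centrifuged at 2000 rpm for 20 min at 4 °C. Supernatant assayed by ELISA for PGE2, IL-6, TNF-α and IL-10. Data as mean ± SD.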

Rattus norvegicus [11] = experiment: Anti-inflammatory activity in carrageenan-induced paw edema Wistar rat model assessed as increase in IL-10 level in paw tissue at 5 to 20 mg/kg, po measured for 6 hrs by ELISA; format: functional, organism-based; details: dose 5-20 mg/kg; how it was run: as §1
Rattus norvegicus [12] = experiment: Anti-inflammatory activity in arachidonic acid-induced paw edema Wistar rat model assessed as swelling thickness of paw at 10 mg/kg, po measured after 1 hr by digital vernier caliper (reference value: 6.51 +/- 0.37 millimeter); format: functional
Rattus norvegicus [13] = experiment: Anti-inflammatory activity in arachidonic acid-induced paw edema Wistar rat model assessed as protection against swelling thickness of paw at 20 mg/kg, po measured after 1 hr by digital vernier caliper (reference value: 0 %); format: functional
[14] = Toxicity in fasting Wistar rat assessed as ulcer score at 20 mg/kg, po via gavage treated for 3 days consecutively by H and E staining based analysis (reference value: 0); format: organism-based; details: in vivo, 72 h, time 3 day
How it was run: (§2)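 Fasted rats, n = 6/group, gavaged once daily for 3 days in 0.3% Na CMC (vehicle control 0.3% CMC); killed under anaesthesia 6 h after day-3 dose; stomachs saline-washed, mucosa examined with hand lens; ulcer score, index and % ulceration by reported scoring; some stomachs formalin-fixed, H&E stained.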

[15] = Toxicity in fasting Wistar rat assessed as ulcer index at 5 mg/kg, po via gavage treated for 3 days consecutively by H and E staining based analysis (reference value: 0); format: organism-based; details: in vivo, 72 h, time 3 day; how it was run: as §2
[16] = Toxicity in fasting Wistar rat assessed as ulcer index at 10 mg/kg, po via gavage treated for 3 days consecutively by H and E staining based analysis (reference value: 0); format: organism-based; details: in vivo, 72 h, time 3 day; how it was run: as §2
[17] = Toxicity in fasting Wistar rat assessed as ulcer index at 20 mg/kg, po via gavage treated for 3 days consecutively by H and E staining based analysis (reference value: 0); format: organism-based; details: in vivo, 72 h, time 3 day; how it was run: as §2
Gastric mucosa = experiment: Antioxidant activity in gastric mucosal tissue in Wistar rat assessed as decrease in nitrite level at 20 mg/kg, po; format: functional, organism-based
How it was run: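 Fasted rats (n = 6/group) gavaged once daily for 3 days in 0.3% Na CMC and sacrificed 6 h after the final dose. Randomly chosen stomachs homogenized in cold PBS pH 7.4 and centrifuged at 1000 rpm for 10 min at 4 °C. Supernatant protein measured by Bradford assay; GSH and nitrate then measured by reported methods.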

[18] = Toxicity in Wistar rat assessed as change in serum ALT level at 20 mg/kg, po; format: organism-based; details: in vivo
How it was run: (§3)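 Rats dosed orally in 0.3% Na CMC; retro-orbital blood clotted at room temperature, serum separated at 2000 rpm, 20 min, 4 °C; ALT, AST, creatinine and urea by commercial kits; n = 6 per group, mean ± SD; Tukey test after repeated-measures one-way ANOVA.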

[19] = Toxicity in Wistar rat assessed as change in serum creatinine level at 20 mg/kg, po; format: organism-based; details: in vivo; how it was run: as §3
[20] = Toxicity in Wistar rat assessed as change in serum urea level at 20 mg/kg, po; format: organism-based; details: in vivo; how it was run: as §3
Rattus norvegicus [21] = experiment: Analgesic activity in acetic acid-induced pain Wistar rat model assessed as number of writhing at 20 mg/kg, po pretreated for 30 mins followed by acetic acid treatment measured for 30 mins by writhing test (reference value: 40.33 +/- 3.01); format: functional; details: 0.5 h
[22] = Toxicity in wild-type Drosophila assessed as lethal dose administered orally via food to female and male flies and measured in F1 generation flies after 15 days; format: organism-based; details: both, in vivo, route po, time 15 day, read-out: LD50
How it was run: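 Wild-type Oregon R+ flies (10 virgin females and males) were crossed on standard food containing 1, 10, 50, 100 or 200 μM compound and kept at 24 ± 1 °C. The F1 generation was followed for 15 days, scoring percent adult eclosion against an untreated control. LD50 was derived from the eclosion data, with Dunnett's test.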

Drosophila [23] = experiment: Anti-cancer activity in Drosophila harboring UAS-Ras V12 mutant assessed as improvement in pupal development at 10 uM, po; format: functional, organism-based
How it was run: (§4)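 UAS-RasV12 glial glioblastoma model (repo-GAL4/UAS-RasV12) in Drosophila, with Oregon R+ wild-type flies as control. Flies reared at 24 ± 1 °C on standard corn food containing compound at 10 or 50 μM. Percent of animals at each developmental stage (third instar larva, pupa) scored. Significance by Tukey's multiple comparisons test.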

Drosophila [24] = experiment: Anti-cancer activity in Drosophila harboring UAS-Ras V12 mutant assessed as improvement in third instar larval survivability at 10 to 50 uM, po; format: functional, organism-based; details: dose 10-50 µM; how it was run: as §4

Structure (SMILES) | Activity [1] | Activity (Rattus norvegicus [2]) | Activity (Rattus norvegicus [3]) | Activity (Rattus norvegicus [4]) | Activity (Rattus norvegicus [5]) | Activity (Rattus norvegicus [6]) | Activity (Rattus norvegicus [7]) | Activity (Rattus norvegicus [8]) | Activity (Rattus norvegicus [9]) | Activity (Rattus norvegicus [10]) | Activity (Rattus norvegicus [11]) | Activity (Rattus norvegicus [12]) | Activity (Rattus norvegicus [13]) | Activity [14] | UI [15] | UI [16] | UI [17] | Activity (Gastric mucosa) | Activity [18] | Activity [19] | also measured
Clc1ccc(-c2nnc(CN3CCN(C(c4ccccc4)c4ccc(Cl)cc4)CC3)o2)cc1 (configuration not stated) | Non-toxic | 3.51 mm | 3.21 mm | 3.43 mm | 5.63 mm | 4.18 mm | 3.29 mm | 4.14 mm | 3.37 mm | Active | Active | 2.01 mm | 70.21% | 0.018 | 0 | 2.083 | 1.875 | Active | Non-toxic | Non-toxic | Activity [20]: Non-toxic; Activity (Rattus norvegicus [21]): 17.83; LC50 at 360 h [22]: 100 µM; Activity (Drosophila [23]): Active; Activity (Drosophila [24]): Active
O=[N+]([O-])c1ccc(-c2nnc(CN3CCN(C(c4ccccc4)c4ccc(Cl)cc4)CC3)o2)cc1 (configuration not stated) | Non-toxic | 3.59 mm | 3.44 mm | 3.65 mm | 5.25 mm | 4.57 mm | 3.76 mm | 4.14 mm | 3.89 mm | Active | Active | 2.3 mm | 64.36% | 0.093 | 1.041 | 3.125 | 9.37 | Active | Non-toxic | Non-toxic | Activity [20]: Non-toxic; Activity (Rattus norvegicus [21]): 20.33
